Experimental findings from ChEMBL document CHEMBL4138194, “Synthesis of unprecedented steroidal spiro heterocycles as potential antiproliferative drugs” (Eur J Med Chem, 2018) are described below.

One series concerns HeLa. The experiment in a line: Antiproliferative activity against human HeLa cells after 48 hrs by SRB assay. Type of series: functional. The essentials: (§1)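 Seeded at 2 500 cells/well, per doubling time. Compounds were dissolved in DMSO at 400× the top test concentration and tested in triplicate at dilutions spanning 1–100 µM, starting day 1 after plating, with 0.25% v/v DMSO as control. After 48 h, cells were fixed with cold TCA for 60 min at 4 °C, then SRB-stained. Background-corrected OD was read at 530 nm, and percentage growth was calculated against untreated cells using T0 and end-point OD (NCI formulas).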
(In general: In SRB staining, fixed cells bind dye roughly in proportion to their protein.)

A further series deals with HBL-100. The experiment in a line: Antiproliferative activity against human HBL100 cells after 48 hrs by SRB assay. It is filed as functional. The settings on record: HBL-100, 48 h. The essentials:
as §1

Another series concerns WiDr. Kind of series: Antiproliferative activity against human WiDr cells after 48 hrs by SRB assay. Type of series: functional. In short, it runs like this: (§2)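 Plated at 5 000 cells/well, per doubling time. Compounds were dissolved in DMSO at 400× the maximum final concentration and tested in triplicate between 1 and 100 µM for 48 h, beginning day 1 after plating, with 0.25% v/v DMSO as control. Cells were then TCA-fixed for 60 min at 4 °C and SRB-stained. Background-corrected OD was read at 530 nm, and percentage growth was derived against untreated control from start and end OD (NCI formulas).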

The subject of another series is T47D. The experiment in a line: Antiproliferative activity against human T47D cells after 48 hrs by SRB assay. Type of series: functional. In short, it runs like this: as §2
The next series relates to SW1573. The experiment in a line: Antiproliferative activity against human SW1573 cells after 48 hrs by SRB assay. As to conditions: SW1573, 48 h. It is filed as functional. In short, it runs like this:
as §1

In a further series the test system is A549. Kind of series: Antiproliferative activity against human A549 cells after 48 hrs by SRB assay. It is filed as functional. As to conditions: A549, 48 h. The essentials: as §1
A short description of series [1]: Cytotoxicity against human hTERT-BJ cells assessed as cell growth inhibition after 48 hrs SRB assay. It is filed as cell-based. The essentials: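 BJ-hTert cells were seeded at 10 000/well and exposed from day 1 for 48 h to compounds in triplicate across 1–100 µM. DMSO stocks were 400× the top concentration, with a 0.25% v/v DMSO control. Cells were fixed with ice-cold TCA for 60 min at 4 °C and SRB-stained. Background-corrected OD was read at 530 nm, and percentage growth was computed relative to untreated cells using T0 and final OD (NCI formulas).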

Bounds are passed on as bounds.

The term GI50 denotes the concentration at which growth is held to half of that of the control. On to `CCCCNC(=S)NC[C@]1(O)CC[C@H]2[C@@H]3CC[C@H]4C[C@@H](O)CC[C@]4(C)[C@H]3CC[C@@]21C`, for which the 50% growth inhibitory concentration (GI50) came out at 14 µM with HeLa; 13 µM in the series with HBL-100; 4.5 µM with WiDr; 5.8 µM with T47D; 9.4 µM in the series with SW1573; 12 µM in the series with A549.
Turning to `COC(=O)NC[C@]1(O)CC[C@H]2[C@@H]3CCc4cc(O)ccc4[C@H]3CC[C@@]21C`, the GI50 in the series on HeLa came to 3.5 µM; in the series on HBL-100 it was 4 µM; with WiDr it was 4.9 µM; in the series on T47D, 4.3 µM; with SW1573 it was 5.9 µM; with A549, 6.8 µM.
Take `C[C@]12CC[C@@H]3c4ccc(O)cc4CC[C@H]3[C@@H]1CC[C@@]21CN=C(Nc2ccccc2)O1`: the 50% growth inhibitory concentration (GI50) in the series on HeLa was determined as 3.3 µM; in the series on HBL-100 it was 4.4 µM; in the series on WiDr, 2.6 µM; in the series on T47D it was 2.6 µM; in the series on SW1573 it was 3.4 µM; with A549 it was 2.6 µM. Also, the GI50 at 48 h in series [1] was 1.4 µM.
With `C[C@]12CC[C@H](O)C[C@@H]1CC[C@@H]1[C@@H]2CC[C@@]2(C)[C@H]1CC[C@@]21CNC(=O)O1`, the GI50 in the series on HeLa was 4 µM; in the series on HBL-100 it was 10 µM; with WiDr, 3.8 µM; in the series with T47D, 4.5 µM; with SW1573, 6 µM; with A549, 3.7 µM. Besides, the GI50 at 48 h in series [1] is less than 1 µM.
In the case of `CCCCNC1=NC[C@@]2(CC[C@H]3[C@@H]4CC[C@H]5C[C@@H](O)CC[C@]5(C)[C@H]4CC[C@@]32C)O1`, the GI50 stood at 1.6 µM in the series with HeLa; 2.1 µM in the series with HBL-100; 0.87 µM with WiDr; 1.2 µM in the series on T47D; 1.2 µM in the series with SW1573; 1.4 µM in the series on A549. Moreover, the GI50 at 48 h in series [1] was less than 1 µM.
Consider `C[C@]12CC[C@@H]3c4ccc(OCc5ccccc5)cc4CC[C@H]3[C@@H]1CC[C@@]2(O)CN=[N+]=[N-]`, for which the GI50 in the series on HeLa came out at 2.9 µM; in the series with HBL-100, 22 µM; in the series with WiDr, 2.4 µM; with T47D it was 4.1 µM; in the series on SW1573, 29 µM; in the series with A549, 13 µM.
In the case of `C[C@]12CC[C@H](O)C[C@@H]1CC[C@@H]1[C@@H]2CC[C@@]2(C)[C@H]1CC[C@@]2(O)CN=[N+]=[N-]`, the GI50 with HeLa, in the series on HBL-100, in the series with WiDr, in the series on T47D, in the series on SW1573 and in the series with A549 was greater than 100 µM in each case.
As to `C[C@]12CC[C@H](O)C[C@@H]1CC[C@@H]1[C@@H]2CC[C@@]2(C)[C@H]1CC[C@@]2(O)CNC(=S)NC1CCCCC1`, the GI50 was 21 µM with HeLa; 18 µM in the series on HBL-100; 18 µM in the series on WiDr; 18 µM with T47D; 15 µM in the series with SW1573; 16 µM with A549.
For the compound `C[C@]12CC[C@@H]3c4ccc(O)cc4CC[C@H]3[C@@H]1CC[C@@]2(O)CNC(=S)NC1CCCCC1`, the 50% growth inhibitory concentration (GI50) in the series with HeLa was determined as 3.3 µM; in the series on HBL-100 it was 5.1 µM; with WiDr, 2.8 µM; in the series with T47D, 3.9 µM; in the series with SW1573, 14 µM; in the series with A549, 4.5 µM.
Turning to `C[C@]12CC[C@@H]3c4ccc(O)cc4CC[C@H]3[C@@H]1CC[C@@]2(O)CNC(=S)Nc1ccccc1`, the GI50 in the series on HeLa turned out to be 6.3 µM; in the series with HBL-100, 15 µM; with WiDr it was 4.5 µM; with T47D, 5.7 µM; with SW1573, 21 µM; in the series with A549, 9.8 µM.
Regarding `COC(=O)NC[C@]1(O)CC[C@H]2[C@@H]3CC[C@H]4C[C@@H](O)CC[C@]4(C)[C@H]3CC[C@@]21C`, the GI50 in the series with HeLa is 70 µM; in the series with HBL-100, 99 µM; with WiDr, 39 µM; in the series with T47D, 41 µM; in the series on SW1573 it was 92 µM; in the series on A549, 38 µM.
In the case of `C[C@]12CC[C@H](O)C[C@@H]1CC[C@@H]1[C@@H]2CC[C@@]2(C)[C@H]1CC[C@@]2(O)CNC(=S)Nc1ccccc1`, the GI50 in the series with HeLa amounted to 27 µM; with HBL-100, 27 µM; in the series with WiDr it was 17 µM; with T47D, 34 µM; with SW1573 it was 27 µM; with A549 it was 29 µM.
Regarding `C[C@]12CC[C@@H]3c4ccc(O)cc4CC[C@H]3[C@@H]1CC[C@@]21CNC(=O)O1`, the GI50 amounted to 1.3 µM in the series on HeLa; 6.3 µM in the series on HBL-100; 9.2 µM in the series on WiDr; 4.4 µM in the series on T47D; 18 µM with SW1573; 5.4 µM in the series on A549.
As for `C[C@]12CC[C@@H]3c4ccc(O)cc4CC[C@H]3[C@@H]1CC[C@@]21CN=C(NC2CCCCC2)O1`, the 50% growth inhibitory concentration (GI50) came out at 1.3 µM with HeLa; 1.5 µM with HBL-100; 0.34 µM in the series with WiDr; 0.71 µM in the series on T47D; 1.5 µM in the series with SW1573; 1.1 µM in the series with A549. Further, the GI50 at 48 h in series [1] is less than 1 µM.
`C[C@]12CC[C@H](O)C[C@@H]1CC[C@@H]1[C@@H]2CC[C@@]2(C)[C@H]1CC[C@@]2(O)CN`: the 50% growth inhibitory concentration (GI50) in the series on HeLa was 22 µM; in the series on HBL-100, 20 µM; in the series with WiDr, 25 µM; in the series on T47D it was 21 µM; in the series on SW1573, 19 µM; in the series with A549 it was 17 µM.
Turning to `C[C@]12CC[C@H](O)C[C@@H]1CC[C@@H]1[C@@H]2CC[C@@]2(C)[C@H]1CC[C@@]21CN=C(NC2CCCCC2)O1`, the 50% growth inhibitory concentration (GI50) with HeLa is 1.6 µM; with HBL-100, 2 µM; in the series with WiDr, 0.96 µM; with T47D it was 1.2 µM; with SW1573, 1.5 µM; in the series on A549, 1.5 µM. In addition, the 50% growth inhibitory concentration (GI50) at 48 h in series [1] amounted to 1.2 µM.
`C[C@]12CC[C@@H]3c4ccc(O)cc4CC[C@H]3[C@@H]1CC[C@@]2(O)CN`: the GI50 with HeLa was found to be 27 µM; with HBL-100, 34 µM; in the series on WiDr, 22 µM; with T47D, 30 µM; in the series on SW1573 it was 43 µM; in the series on A549, 39 µM.
For `CCCCNC(=S)NC[C@]1(O)CC[C@H]2[C@@H]3CCc4cc(O)ccc4[C@H]3CC[C@@]21C`, the GI50 with HeLa was determined as 4.2 µM; in the series on HBL-100 it was 7.2 µM; in the series with WiDr, 4.4 µM; with T47D it was 3.9 µM; in the series with SW1573 it was 15 µM; in the series on A549, 4.8 µM.
With `CCCCNC1=NC[C@@]2(CC[C@H]3[C@@H]4CCc5cc(O)ccc5[C@H]4CC[C@@]32C)O1`, the GI50 with HeLa is 2.1 µM; in the series on HBL-100, 2.9 µM; with WiDr, 0.34 µM; in the series with T47D, 0.45 µM; in the series with SW1573, 2.2 µM; in the series with A549, 1.4 µM. The concentration for 50% growth inhibition (GI50) at 48 h in series [1] was less than 1 µM.
Regarding `C[C@]12CC[C@H](O)CC1=CC[C@@H]1[C@@H]2CC[C@]2(C)C(c3cccnc3)=CC[C@@H]12` [ABIRATERONE], the 50% growth inhibitory concentration (GI50) is 7.9 µM in the series on HeLa; greater than 100 µM in the series with HBL-100; 42 µM with WiDr; 24 µM in the series on T47D; 85 µM in the series on SW1573; 95 µM in the series with A549. In addition, in series [1], the GI50 at 48 h amounted to 4.5 µM.
Regarding `C[C@]12CC[C@H](O)CC1=CC[C@@H]1[C@@H]2CC[C@]2(C)C(n3cnc4ccccc43)=CC[C@@H]12` [GALETERONE], the concentration for 50% growth inhibition (GI50) with HeLa came to 5.3 µM; in the series with HBL-100 it was 10 µM; with WiDr, 2.7 µM; in the series on T47D, 2.1 µM; in the series with SW1573, 3.9 µM; in the series with A549 it was 3.9 µM. Besides, the GI50 at 48 h in series [1] came out at 5 µM.
